Measurements gathered from unrelated publications.
Protocols differ between the studies behind these lines.
nupG: nupG (Escherichia coli, UniProt P0AFF4)
PIK3C3: Phosphatidylinositol 3-kinase catalytic subunit type 3 (PIK3C3, Homo sapiens, UniProt Q8NEB9)

SMILES	target	observed	action	method	setting	quantity	result
OC[C@H]1OC(O)[C@H](O)[C@@H](O)[C@@H]1O (some centres unmarked)	Hexokinase-1 (Homo sapiens, UniProt P19367)	binding	–	MST	–	Kd	158 µM
Nc1nc2c(ncn2[C@@H]2O[C@H](CO)[C@@H](O)[C@H]2O)c(=O)[nH]1	nupG	binding	–	ITC	–	Kd	46.7 µM
C[C@H]1Oc2cc(cnc2N)-c2c(nn(C)c2C#N)CN(C)C(=O)c2ccc(F)cc21	Mitogen-activated protein kinase kinase kinase 13 (MAP3K13, Homo sapiens, UniProt O43283)	cell-free assay	–	–	lysate	Ki	0.0327 µM
ON=Cc1ccc(-c2ccc(O)c(F)c2)c(Cl)c1O	Estrogen receptor (ESR1, Homo sapiens, UniProt P03372)	reporter gene	agonist	luciferase	–	EC50	1.63 µM
COc1ccccc1/C=C/C(=O)NC(=S)Nc1ccc(S(=O)(=O)N(C)c2ccccc2)cc1	G-protein coupled receptor 55 (GPR55, Homo sapiens, UniProt Q9Y2T6)	β-arrestin recruitment	agonist	–	–	EC50	0.3 µM
C[C@]12CC[C@H](O)CC1=CC[C@@H]1[C@@H]2CC[C@]2(C)C(c3cccnc3)=CC[C@@H]12	Estrogen receptor (ESR1, Homo sapiens, UniProt P03372, Y537C)	ligand displacement in cells	–	radioligand	–	Ki	0.25 µM
CCOC(=O)[C@@]12C[C@@H]1[C@@H](n1cnc3c(NC)nc(C#Cc4ccc(Cl)s4)nc31)[C@H](O)[C@@H]2O	Nociceptin receptor (OPRL1, Homo sapiens, UniProt P41146)	ligand displacement	–	radioligand	–	Ki	> 10 µM
CN1CCN(c2ccc(Nc3ncc4cc(C#N)c(=O)n(C5CCCC5)c4n3)cc2)CC1	Calcium/calmodulin-dependent protein kinase type II subunit beta (CAMK2B, Homo sapiens, UniProt Q13554)	enzyme activity	inhibitor	–	–	IC50	> 10 µM
N[C@H]1C[C@@H](C(=O)O)CC1=C(C(F)(F)F)C(F)(F)F	Ornithine aminotransferase, mitochondrial (OAT, Homo sapiens, UniProt P04181)	binding	–	stopped-flow	–	Kd	3000 µM
Cc1cc(Nc2cc3ncccc3c(N[C@@H]3C[C@H]4CC[C@@H](C3)N4CCC#N)n2)n[nH]1	Death-associated protein kinase 3 (DAPK3, Homo sapiens, UniProt O43293)	binding	–	competition with immobilised ligand	–	Kd	0.019 µM
CCOCc1nc(O)c(-c2nnc(Cc3ccc(Cl)cn3)o2)c(O)c1-c1c(OC)cccc1OC	Apelin receptor (APLNR, Homo sapiens, UniProt P35414)	cell-free assay	–	radioligand	–	Kd	0.00015 µM
Cc1occc(=O)c1O	Carbonic anhydrase 14 (CA14, Homo sapiens, UniProt Q9ULX7)	enzyme activity	inhibitor	stopped-flow	–	Ki	7.2 µM
CCOc1cc(-c2nncn2C)ccc1Nc1ncc2cc(C)nc(NCC(C)(C)C)c2n1	Serine/threonine-protein kinase PLK4 (PLK4, Homo sapiens, UniProt O00444)	binding	–	competition with immobilised ligand	–	Kd	0.071 µM
Nc1ncnc2c1ncn2[C@@H]1O[C@H](CO)[C@@H](O)[C@H]1O	nupG	binding	–	ITC	–	Kd	99.7 µM
CCC(=O)N1CCC(C(=O)N(C)CC(=O)N2CCN(c3nc(-c4cnc(N)nc4C(F)F)nc(N4CCOCC4)n3)CC2)CC1	PIK3C3	binding	–	competition with immobilised ligand	–	Kd	0.405 µM
O=c1ccn([C@@H]2O[C@H](COP(=O)(O)OP(=O)(O)O[C@H]3OC[C@@H](O)[C@H](O)[C@H]3O)[C@@H](O)[C@H]2O)c(=O)[nH]1	UDP-glucose 6-dehydrogenase (UGDH, Homo sapiens, UniProt O60701)	enzyme activity	inhibitor	–	–	Ki	0.18 µM
C=CC(=O)N1CCC(C(=O)NCC(=O)N2CCN(c3nc(-c4cnc(N)nc4C(F)F)nc(N4CCOCC4)n3)CC2)CC1	PIK3C3	binding	–	competition with immobilised ligand	–	Kd	0.054 µM
CCC(S)C(C)CO (centres unmarked)	OR2M3 (Homo sapiens, UniProt Q8NG83)	cAMP	agonist	luciferase	–	EC50	1.4 µM
Cc1nc(NC(=O)N2CCC[C@H]2C(N)=O)sc1-c1ccnc(C(C)(C)C(F)(F)F)c1	PIK3C3	binding	–	competition with immobilised ligand	–	Kd	24.5 µM
CCCOc1cccc2nc(N)n(Cc3ccc(Cl)c(Cl)c3)c12	Pteridine reductase (PTR1, Trypanosoma brucei brucei, UniProt O76290)	enzyme activity	inhibitor	absorbance	–	Ki	0.05 µM
